Results reported in ChEMBL document CHEMBL4382252, “1,4-Benzodioxane Lignans: An Efficient, Asymmetric Synthesis of Flavonolignans and Study of Neolignan Cytotoxicity and Antiviral Profiles” (J Nat Prod, 2018).

Tests used:
[1] = system: Huh7.5.1; test: (§1) Cytotoxicity against human Huh7.5.1 cells after 72 hrs by ATPlite assay; assay type: cell-based; details: huh7.5.1, 72 h
Summary of the method: (§2)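 Compounds in DMSO added to cells at a range of concentrations. ATP measured by ATPlite after 72 h. DMSO held at 0.5% final in all wells, including controls. Triplicate per concentration. CC50 obtained by log-transforming doses and fitting a variable-slope four-parameter regression.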

[2] = Selectivity index, ratio of CC50 for human Huh7.5.1 cells to IC50 for HCV JFH1 infected in human Huh7.5.1 cells; assay type: toxicity, cell-based; details: for selectivity ratio: Huh7.5.1 cells, HCV JFH1-infected Huh7.5.1 cells, read-out: Ratio CC50/IC50
[3] = system: Hepatitis C virus; test: Antiviral activity against HCV JFH-1 infected in human Huh7.5.1 cells assessed as reduction in NS3/NS5A expression by Western blot analysis; assay type: functional, organism-based, Hepacivirus hominis
Summary of the method: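 Huh7.5.1 human hepatoma cells infected with HCV (JFH-1) at MOI 0.05 for 5 h; inoculum then replaced with fresh medium containing compound, three concentrations each. DMSO solvent control ≤0.5% final. Lysates run on SDS-PAGE and Western blotted for NS3 and NS5A, reprobed for actin as loading control. IC50 estimated from pixel intensity of viral protein bands.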

[4] = as §1; assay type: cell-based; details: Huh7.5.1 cells; summary of the method: as §2
[5] = Hepatitis C virus, JFH-1, Huh-7.5.1

| IC50 [3] | IC50 [3, 5] | Molecule | CC50 [1] | Ratio CC50/IC50 [2] | CC50 at 72 h [4] | selectivity ratio [2] |
| --- | --- | --- | --- | --- | --- | --- |
| 80 µM | – | SILYMARIN | 100 µM | 1.25 | – | – |
| – | 40 µM | COc1cc([C@H]2Oc3cccc(OC)c3O[C@@H]2C)cc(OC)c1OC | – | – | 50.2 µM | 1.25 |
| – | 25 µM | COc1cc([C@H]2Oc3cc(/C=C/C=O)cc(OC)c3O[C@@H]2C)cc(OC)c1OC | – | – | 47.6 µM | 1.91 |
| – | 60 µM | COc1cc(C2Oc3cc([C@H]4Oc5cc(O)cc(O)c5C(=O)[C@@H]4O)ccc3OC2CO)ccc1O (stereo not given in full) [SILIBININ] | – | – | 80 µM | 1.33 |
| – | 50 µM | COc1cc([C@H]2Oc3cc(/C=C/CO)cc(OC)c3O[C@@H]2C)cc(OC)c1OC | – | – | 129 µM | 2.57 |
| – | 200 µM | COc1cc([C@H]2Oc3cc(/C=C/CO)cc(OC)c3O[C@@H]2CO)cc(OC)c1O | – | – | 464 µM | 2.32 |
| – | 50 µM | COc1cc([C@H]2Oc3cc([C@H]4Oc5cc(O)cc(O)c5C(=O)[C@@H]4O)ccc3O[C@@H]2CO)ccc1O [SILYBIN A] | – | – | 80 µM | 1.6 |
| – | 30 µM | C=CCc1cc(OC)c2c(c1)O[C@H](c1cc(OC)c(OC)c(OC)c1)[C@@H](C)O2 | – | – | 36.2 µM | 1.21 |
| – | 50 µM | COc1cc([C@@H]2Oc3cc([C@H]4Oc5cc(O)cc(O)c5C(=O)[C@@H]4O)ccc3O[C@H]2CO)ccc1O [SILYBIN B] | – | – | 68.7 µM | 1.37 |
| – | 20 µM | C=CCc1cc(OC)c2c(c1)O[C@H](c1ccc3c(c1)OCO3)[C@@H](C)O2 | – | – | > 125 µM | > 6.25 |
